Test results from ChEMBL document CHEMBL3259693, “Multitarget drug discovery for tuberculosis and other infectious diseases” (J Med Chem, 2014).
In brackets after ≈: the same amount, converted by molar mass. Activity calls are given as the source filed them. The rule behind the calls is not given here.

What was measured:
[1] = tested on: Mycobacterium tuberculosis; assay: microbe, parasite or virus in culture; format: functional; conditions: ATCC 27294
[2] = tested on: Mycolicibacterium smegmatis; assay: microbe, parasite or virus in culture; format: functional; conditions: ATCC 700084
Bacillus subtilis = assay: Antimicrobial activity against Bacillus subtilis subsp. subtilis ATCC 6051 after 12 to 16 hrs by microbroth dilution method; format: functional, organism-based
Staphylococcus aureus = assay: Antimicrobial activity against methicillin-resistant Staphylococcus aureus USA300; format: functional
Escherichia coli [3] = assay: microbe, parasite or virus in culture; format: functional, organism-based; conditions: ATCC 29425, 3 h
Saccharomyces cerevisiae = assay: Antimicrobial activity against Saccharomyces cerevisiae ATCC 208352 after 48 hrs by microbroth dilution method; format: functional, organism-based; conditions: ATCC 208352, 48 h
Candida albicans = assay: Antimicrobial activity against Candida albicans CAI-4; format: functional, organism-based
Plasmodium falciparum = assay: Antimicrobial activity against Plasmodium falciparum 3D7 by intraerythrocytic assay; format: functional, organism-based
MCF7 = assay: Cytotoxicity against human MCF7 cells assessed as growth inhibition by MTT assay; format: cell-based
[4] = tested on: Mycolicibacterium smegmatis; assay: Inhibition of respiration in Mycobacterium smegmatis after 5 mins by methylene blue reduction assay in presence of NADH; format: functional, organism-based
[5] = Inhibition of Escherichia coli N-terminal strep-tagged MenA expressed in Escherichia coli C43 (DE3) assessed as demethylmenaquinone-3 formation after 30 mins by HPLC analysis
[6] = tested on: Mycolicibacterium smegmatis; assay: Disruption of membrane potential in Mycobacterium smegmatis by DisC3(5) probe-based fluorescence spectrophotometry; format: functional, organism-based
Escherichia coli [7] = assay: Induction of collapse in deltapH in Escherichia coli inverted membrane vesicles by 31P NMR spectroscopy; format: functional, organism-based
[8] = Therapeutic index, ratio of IC50 for human MCF7 cells to IC50 for Plasmodium falciparum 3D7; format: cell-based; conditions: MCF7 cells versus Plasmodium falciparum 3D7, read-out: Ratio IC50
Escherichia coli [9] = assay: Ratio of IC50 for Escherichia coli ATCC 29425 in presence of 10% fetal bovine serum to IC50 for Escherichia coli ATCC 29425; format: functional
Method in brief: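 E. coli broth microdilution in LB. Culture was grown to OD600 ~0.4, diluted 500-fold, and exposed to compound from 0.3 mM, 2× serially diluted to 292 nM. Plates ran 3 h at 37 °C with or without 10% FBS. Viability was read by MTT at 570 nm, and IC50 was obtained by non-linear regression.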

[10] = target: T1, 4,4'-diapophytoene synthase (Staphylococcus aureus, UniProt A9JQL9); assay: Inhibition of Staphylococcus aureus CrtM
T1 sequence (A9JQL9 whole entry): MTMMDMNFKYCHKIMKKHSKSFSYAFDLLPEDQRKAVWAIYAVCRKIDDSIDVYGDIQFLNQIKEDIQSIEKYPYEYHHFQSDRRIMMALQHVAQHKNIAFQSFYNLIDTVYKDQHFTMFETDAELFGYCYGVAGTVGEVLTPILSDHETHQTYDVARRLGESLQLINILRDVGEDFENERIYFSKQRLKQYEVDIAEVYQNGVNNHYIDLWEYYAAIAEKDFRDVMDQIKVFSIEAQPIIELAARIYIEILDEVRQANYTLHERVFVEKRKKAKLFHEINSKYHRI

Squalene synthase = target: T2, Squalene synthase (Homo sapiens, UniProt P37268); assay: Inhibition of human SQS
T2 sequence (P37268 whole entry): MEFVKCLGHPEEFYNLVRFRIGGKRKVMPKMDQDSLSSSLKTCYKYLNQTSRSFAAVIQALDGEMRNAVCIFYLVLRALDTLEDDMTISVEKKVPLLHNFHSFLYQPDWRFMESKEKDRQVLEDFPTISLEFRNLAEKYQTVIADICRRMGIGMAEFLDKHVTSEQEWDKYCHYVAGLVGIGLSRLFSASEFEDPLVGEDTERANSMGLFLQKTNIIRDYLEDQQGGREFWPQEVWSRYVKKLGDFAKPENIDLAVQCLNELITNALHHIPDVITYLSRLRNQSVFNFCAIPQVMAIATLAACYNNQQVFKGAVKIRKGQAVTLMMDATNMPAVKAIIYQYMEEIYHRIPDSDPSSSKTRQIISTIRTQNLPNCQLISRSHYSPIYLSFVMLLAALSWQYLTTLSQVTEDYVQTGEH

[11] = Inhibition of Mycobacterium smegmatis MenA; design: species or system Mycolicibacterium smegmatis
[12] = Inhibition of Mycobacterium smegmatis MenG using radiolabeled S-adenosylmethionine as substrate after 1 hr by liquid scintillation counting analysis; design: species or system Mycolicibacterium smegmatis
[13] = Therapeutic index, ratio of IC50 for human MCF7 cells to MIC for Mycobacterium tuberculosis ATCC 27294; format: cell-based; conditions: MCF7 cells versus Mycobacterium tuberculosis ATCC 27294, read-out: TI
[14] = tested on: Mycolicibacterium smegmatis; conditions: at 40 to 120 µM
[15] = tested on: Mycobacterium tuberculosis; assay: Antimicrobial activity against Mycobacterium tuberculosis after 7 to 21 days by microdilution method; format: functional
[16] = tested on: Mycolicibacterium smegmatis; assay: Antimicrobial activity against Mycobacterium smegmatis after 10 hrs; format: functional
[17] = tested on: Mycolicibacterium smegmatis; assay: Induction of collapse in deltapH in Mycobacterium smegmatis inverted membrane vesicles at 30 to 150 uM by 31P NMR spectroscopy; format: functional

Row | Compound | MIC [1] [µM] | MIC [2] [µM] | IC50 (Bacillus subtilis) [µM] | MIC (Staphylococcus aureus) [µM] | IC50 (Escherichia coli [3]) [µM] | IC50 (Saccharomyces cerevisiae) [µM] | IC50 (Candida albicans) [µM] | IC50 (Plasmodium falciparum) [µM] | IC50 (MCF7) [µM] | IC50 [4] [µM] | IC50 [5] [µM] | IC50 [6] [µM] | IC50 (Escherichia coli [7]) [µM] | further results
1 | CC(C)=CCC/C(C)=C/CNCCOc1ccccc1 | 23 (≈ 6.29 µg/mL) | 44 (≈ 12 µg/mL) | 62 | 117 (≈ 32 µg/mL) | 220 | 11 | 74 | 51 | 23 | 2500 | 4.6 |  |  | 
2 | CC(C)=CCC/C(C)=C/CNCCOC(C)(C)C | 24 (≈ 6.08 µg/mL) | 198 (≈ 50.2 µg/mL) |  |  |  | 174 |  | 13 | 178 | 9500 | 4.6 | 150 | 4.7 | 
3 | CC(C)=CCC/C(C)=C/CNC(=O)COC1C2CC3CC(C2)CC1C3 (stereo unspecified) | 2.2 (≈ 0.76 µg/mL) | 18 (≈ 6.22 µg/mL) |  |  |  |  |  | 18 | 35 | 330 | 5.8 | 150 | 12 | 
4 | CC(C)=CCC/C(C)=C/CNCCOC1C2CC3CC(C2)CC1C3 (stereo unspecified) | 0.06 (≈ 0.0199 µg/mL) | 4.8 (≈ 1.59 µg/mL) | 48 | 24 (≈ 7.96 µg/mL) | 8.5 | 5.4 | 36 | 2.4 | 30 | 0.5 | 0.4 | 31 | 0.8 | selectivity ratio [8]: 40; Ratio IC50 (Escherichia coli [9]): 1.6; IC50 [10]: 100 µM; IC50 (Squalene synthase): 100 µM; IC50 [11]: 4 µM; IC50 [12]: 15 µM; selectivity ratio [13]: 900; inhibition [14]: Active
5 | CC[C@@H](CO)NCCN[C@@H](CC)CO [ETHAMBUTOL] |  |  |  |  |  |  |  |  |  |  |  |  |  | MIC [15]: 9.8 µM (≈ 2 µg/mL); MIC [16]: 4.9 µM (≈ 1 µg/mL)
6 | CC(C)=CCC/C(C)=C/CNCCO[C@@H]1C[C@@H]2CC[C@@]1(C)C2(C)C | 0.15 (≈ 0.05 µg/mL) | 4.8 (≈ 1.6 µg/mL) | 5.4 | 24 (≈ 8.01 µg/mL) | 36 | 2.7 | 19 |  | 3.9 | 0.3 | 3.2 | 44 | 0.8 | Ratio IC50 (Escherichia coli [9]): 1.6; IC50 [11]: 8 µM; IC50 [12]: 5.7 µM; EC50 [6]: 15 µg/mL (≈ 45 µM); Activity [17]: Active
7 | N#CC(C#N)=NNc1cccc(Cl)c1 |  |  |  |  |  |  |  |  |  |  |  |  |  | Activity [17]: Active
8 | CC(C)=CCC/C(C)=C/CNCCOc1cccc2ccccc12 | 19 (≈ 6.15 µg/mL) | 37 (≈ 12 µg/mL) | 7.4 | 25 (≈ 8.09 µg/mL) | 46 | 11 | 37 |  | 22 | 140 | 3.3 | 130 | 7.1 | 
9 | CO[C@@H]1C[C@@H](C[C@H]2CC[C@H](C)[C@H]([C@@H](C)C(=O)O)O2)O[C@]2(O[C@](C)([C@H]3CC[C@@](C)([C@@H]4O[C@@H]([C@H]5O[C@@](O)(CO)[C@H](C)C[C@@H]5C)C[C@@H]4C)O3)C[C@H]2C)[C@@H]1C |  |  |  |  |  |  |  |  |  |  |  |  |  | Activity [17]: Active
10 | CC(C)=CCC/C(C)=C/CNCCCOC1C2CC3CC(C2)CC1C3 (stereo unspecified) | 4.6 (≈ 1.59 µg/mL) | 18 (≈ 6.22 µg/mL) | 8.7 | 23 (≈ 7.95 µg/mL) | 6.7 | 7.8 | 19 | 2.4 | 9.8 | 4.8 | 1.9 | 50 | 1.1 | 
11 | CC(C)=CCC/C(C)=C/COCC(=O)NC1C2CC3CC(C2)CC1C3 (stereo unspecified) | 34 (≈ 11.7 µg/mL) | 72 (≈ 24.9 µg/mL) | 49 |  |  |  |  | 11 | 27 | 280 | 16 | 150 | 7.4 | 
12 | CC(C)[C@@H]1NC(=O)[C@H](C)OC(=O)[C@@H](C(C)C)NC(=O)[C@@H](C(C)C)OC(=O)[C@H](C(C)C)NC(=O)[C@H](C)OC(=O)[C@@H](C(C)C)NC(=O)[C@@H](C(C)C)OC(=O)[C@H](C(C)C)NC(=O)[C@H](C)OC(=O)[C@@H](C(C)C)NC(=O)[C@@H](C(C)C)OC1=O |  |  |  |  |  |  |  |  |  |  |  |  |  | Activity [17]: inactive
13 | CC(C)=CCC/C(C)=C/COCCOC1C2CC3CC(C2)CC1C3 (stereo unspecified) |  | 150 (≈ 49.9 µg/mL) |  |  |  |  |  | 24 | 220 | 600 | 4.2 | 150 | 15 | 
14 | CC(C)=CCC/C(C)=C/C[N+](C)(C)CCOC1C2CC3CC(C2)CC1C3 (stereo unspecified) | 1.6 | 24 | 8.6 | 16 | 76 | 31 | 37 | 0.16 | 6.5 | 0.5 | 1 | 51 | 18 | 
15 | CC(C)=CCC/C(C)=C/COCCNC1C2CC3CC(C2)CC1C3 (stereo unspecified) | 0.57 (≈ 0.189 µg/mL) | 19 (≈ 6.3 µg/mL) |  |  | 13 |  |  | 2.8 | 338 | 36 | 1.8 | 78 | 1 | IC50 [10]: 100 µM; IC50 (Squalene synthase): 100 µM
